From ChEMBL document CHEMBL2034938, “Convenient synthesis of novel geiparvarin analogs with potential anti-cancer activity via click chemistry” (Eur J Med Chem, 2012)

Tests used:
SW480 = assay: Cytotoxicity against human SW480 cells by after 48 hrs by MTT assay; type: functional, cell-based; settings: SW480, 48 h
Method in brief: (§1)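 MTT assay; cell lines obtained from Shanghai Institute of Biological Sciences, CAS. Compounds in DMSO stock (10 g/L), diluted in medium just before use. Cells seeded at 8000/well; compound added 24 h later, in duplicate. After 48 h at 37 °C, 5% CO₂, MTT (5 mg/mL in PBS) added for 4 h. Formazan dissolved in DMSO; absorbance read at 570 nm. IC50 taken as the concentration giving 50% growth inhibition.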

A549 [1] = assay: Cytotoxicity against human A549 cells by after 48 hrs by MTT assay; type: functional, cell-based; settings: A549, 48 h; method in brief: as §1
[2] = Cytotoxicity against human L02 cells by after 48 hrs by MTT assay; type: cell-based; settings: L02, 48 h; method in brief: as §1
[3] = Cytotoxicity against human QGY7701 cells by after 48 hrs by MTT assay; type: functional, cell-based; settings: QGY7701, 48 h; method in brief: as §1
SGC-7901 = assay: Cytotoxicity against human SGC7901 cells by after 48 hrs by MTT assay; type: functional, cell-based; settings: SGC-7901, 48 h; method in brief: as §1
HeLa = assay: Cytotoxicity against human HeLa cells by after 48 hrs by MTT assay; type: functional, cell-based; method in brief: as §1
MDA-MB-231 = assay: Cytotoxicity against human MDA-MB-231 cells by after 48 hrs by MTT assay; type: functional, cell-based; settings: MDA-MB-231, 48 h; method in brief: as §1
A549 [4] = assay: Induction of apoptosis in human A549 cells assessed as late apoptotic cells at 4 uM after 48 hrs by annexinV/propidium iodide staining-based flow cytometric analysis (reference value: 0.16%); type: functional
A549 [5] = assay: Induction of apoptosis in human A549 cells assessed as early apoptotic cells at 4 uM after 48 hrs by annexinV/propidium iodide staining-based flow cytometric analysis ( Rvb = 0.15%); type: functional
A549 [6] = assay: Induction of apoptosis in human A549 cells assessed as viable cells at 1 uM after 48 hrs by annexinV/propidium iodide staining-based flow cytometric analysis ( Rvb = 95.96%); type: functional; settings: A549, 48 h, read-out: Activity
A549 [7] = assay: Induction of apoptosis in human A549 cells assessed as necrotic cells at 4 uM after 48 hrs by annexinV/propidium iodide staining-based flow cytometric analysis (reference value: 3.72%); settings: A549, 48 h
A549 [8] = assay: Induction of apoptosis in human A549 cells assessed as early apoptotic cells at 1 uM after 48 hrs by annexinV/propidium iodide staining-based flow cytometric analysis ( Rvb = 0.15%); type: functional
A549 [9] = assay: Induction of apoptosis in human A549 cells assessed as necrotic cells at 8 uM after 48 hrs by annexinV/propidium iodide staining-based flow cytometric analysis (reference value: 3.72%); settings: A549, 48 h
A549 [10] = assay: Induction of apoptosis in human A549 cells assessed as viable cells at 2 uM after 48 hrs by annexinV/propidium iodide staining-based flow cytometric analysis ( Rvb = 95.96%); type: functional; settings: A549, 48 h, read-out: Activity
A549 [11] = assay: Induction of apoptosis in human A549 cells assessed as late apoptotic cells at 8 uM after 48 hrs by annexinV/propidium iodide staining-based flow cytometric analysis (reference value: 0.16%); type: functional
A549 [12] = assay: Induction of apoptosis in human A549 cells assessed as necrotic cells at 2 uM after 48 hrs by annexinV/propidium iodide staining-based flow cytometric analysis (reference value: 3.72%); settings: A549, 48 h
A549 [13] = assay: Induction of apoptosis in human A549 cells assessed as early apoptotic cells at 8 uM after 48 hrs by annexinV/propidium iodide staining-based flow cytometric analysis ( Rvb = 0.15%); type: functional
A549 [14] = assay: Induction of apoptosis in human A549 cells assessed as late apoptotic cells at 1 uM after 48 hrs by annexinV/propidium iodide staining-based flow cytometric analysis (reference value: 0.16%); type: functional
A549 [15] = assay: Induction of apoptosis in human A549 cells assessed as late apoptotic cells at 2 uM after 48 hrs by annexinV/propidium iodide staining-based flow cytometric analysis (reference value: 0.16%); type: functional
A549 [16] = assay: Induction of apoptosis in human A549 cells assessed as viable cells at 8 uM after 48 hrs by annexinV/propidium iodide staining-based flow cytometric analysis ( Rvb = 95.96%); type: functional; settings: A549, 48 h, read-out: Activity
A549 [17] = assay: Induction of apoptosis in human A549 cells assessed as early apoptotic cells at 2 uM after 48 hrs by annexinV/propidium iodide staining-based flow cytometric analysis ( Rvb = 0.15%); type: functional
A549 [18] = assay: Induction of apoptosis in human A549 cells assessed as viable cells at 4 uM after 48 hrs by annexinV/propidium iodide staining-based flow cytometric analysis ( Rvb = 95.96%); type: functional; settings: A549, 48 h, read-out: Activity

Compound	IC50 (SW480) [µM]	IC50 (A549 [1]) [µM]	IC50 [2] [µM]	IC50 [3] [µM]	IC50 (SGC-7901) [µM]	IC50 (HeLa) [µM]	IC50 (MDA-MB-231) [µM]	further results
O=c1ccoc2cc(OCc3cn(Cc4ccccc4F)nn3)ccc12	11.4	10.8	> 300	36.9	> 100	> 100	–	–
O=c1ccoc2cc(OCc3cn(Cc4cccc(Br)c4)nn3)ccc12	> 100	> 100	> 300	17.6	> 100	> 100	> 100	–
COc1ccc(Cn2cc(COc3ccc4c(=O)ccoc4c3)nn2)cc1	20.4	16.5	> 300	56.6	> 100	14.4	> 100	–
O=c1ccoc2cc(OCc3cn(Cc4ccc([N+](=O)[O-])cc4)nn3)ccc12	19.3	> 100	> 300	> 100	> 100	25.7	–	–
O=c1ccoc2cc(OCc3cn(Cc4cccc(Cl)c4)nn3)ccc12	12.9	13.7	> 300	28.4	> 100	> 100	> 100	–
O=c1ccoc2cc(OCc3cn(Cc4ccccc4Br)nn3)ccc12	> 100	> 100	> 300	> 100	> 100	14.5	> 100	–
Cc1ccccc1Cn1cc(COc2ccc3c(=O)ccoc3c2)nn1	> 100	> 100	> 300	> 100	> 100	15.3	> 100	–
O=c1ccoc2cc(OCc3cn(Cc4ccccc4)nn3)ccc12	42.9	> 100	> 300	> 100	> 100	> 100	> 100	–
CC(C)(C)c1ccc(Cn2cc(COc3ccc4c(=O)ccoc4c3)nn2)cc1	28.8	> 100	> 300	> 100	> 100	17.6	> 100	–
O=c1ccoc2cc(OCc3cn(Cc4ccc(Cl)cc4)nn3)ccc12	> 100	> 100	> 300	41.7	> 100	37.6	> 100	–
O=c1ccoc2cc(OCc3cn(Cc4ccc(Br)cc4)nn3)ccc12	37.5	> 100	> 300	96.4	> 100	> 100	> 100	–
N#Cc1cccc(Cn2cc(COc3ccc4c(=O)ccoc4c3)nn2)c1	> 100	14.3	> 300	24.4	> 100	> 100	> 100	–
N#Cc1ccc(Cn2cc(COc3ccc4c(=O)ccoc4c3)nn2)cc1	> 100	> 100	> 300	> 100	> 100	> 100	> 100	–
Cc1cccc(Cn2cc(COc3ccc4c(=O)ccoc4c3)nn2)c1	11.7	20.3	> 300	22.4	> 100	> 100	16	–
O=c1ccoc2cc(OCc3cn(Cc4ccc(F)cc4)nn3)ccc12	11.2	> 100	> 300	14.4	> 100	12	> 100	–
C/C(=C\COc1ccc2ccc(=O)oc2c1)C1=CC(=O)C(C)(C)O1 [GEIPARVARIN]	20.3	18	> 300	17.7	7.59	9.09	9.88	Activity (A549 [4]): 4.27%; Activity (A549 [5]): 18.87%; viability at 1 µM (A549 [6]): 90.7%; necrotic cells at 4 µM (A549 [7]): 5.13%; Activity (A549 [8]): 6.19%; necrotic cells at 8 µM (A549 [9]): 5.87%; viability at 2 µM (A549 [10]): 77%; Activity (A549 [11]): 3.56%; necrotic cells at 2 µM (A549 [12]): 4.26%; Activity (A549 [13]): 25.25%; Activity (A549 [14]): 1.32%; Activity (A549 [15]): 5.25%; viability at 8 µM (A549 [16]): 65.3%; Activity (A549 [17]): 11.51%; viability at 4 µM (A549 [18]): 71.7%
O=c1ccoc2cc(OCc3cn(Cc4ccccc4Cl)nn3)ccc12	23.5	> 100	> 300	19.7	> 100	> 100	–	–
C#CCOc1ccc2c(=O)ccoc2c1	> 100	> 100	> 300	58.5	> 100	64.7	> 100	–
Cc1ccc(Cn2cc(COc3ccc4c(=O)ccoc4c3)nn2)cc1	10.4	50.7	> 300	68.5	> 100	> 100	> 100	–
O=c1ccoc2cc(OCc3cn(Cc4cccc(F)c4)nn3)ccc12	> 100	> 100	> 300	> 100	> 100	7.55	> 100	–
O=c1[nH]cc(F)c(=O)[nH]1 [FLUOROURACIL]	–	–	46.6	–	6.04	–	–	–
